Measured values taken from ChEMBL document CHEMBL2384911 (Bioorg Med Chem, 2013).
The source made the active and inactive calls. No cut-off for these calls is given here.

Experiments:
[1] = system: Mast/stem cell growth factor receptor Kit (Homo sapiens), P10721 [K642E]; assay: Inhibition of KIT K642E mutant autophosphorylation (unknown origin) expressed in human GIST882 cells at < 3000 nM by ELISA; assay type: cell-based
[2] = biological target: Bcr/Abl fusion protein (Homo sapiens) (UniProt P00519+P11274); assay: Inhibition of human BCR-ABL1 autophosphorylation expressed in mouse BA/F3 cells at < 3000 nM by ELISA; assay type: cell-based; details: BaF3
Bcr/Abl fusion protein [3] = biological target: T1, Bcr/Abl fusion protein (Homo sapiens, UniProt P00519); assay: Inhibition of human BCR-ABL1 (unknown origin) expressed in mouse 32D cells; assay type: cell-based
Bcr/Abl fusion protein [4] = biological target: T1, Bcr/Abl fusion protein; assay: Inhibition of human BCR-ABL1 autophosphorylation expressed in mouse BA/F3 cells by ELISA; assay type: cell-based, BaF3
Bcr/Abl fusion protein [5] = biological target: T1, Bcr/Abl fusion protein; assay: Inhibition of human BCR-ABL1 expressed in mouse BA/F3 cells assessed as cell growth inhibition by ATP-depletion assay; assay type: cell-based, BaF3
[6] = biological target: Mast/stem cell growth factor receptor Kit (Homo sapiens, UniProt P10721, K642E); assay: Inhibition of KIT K642E mutant autophosphorylation (unknown origin) expressed in human GIST882 cells by ELISA; assay type: cell-based
Rattus norvegicus = assay: AUC (0 to 48 hrs) in Sprague-Dawley rat assessed as N-[4-Methyl-3-[[4-(3-pyridinyl)-2-pyrimidinyl]amino]-phenyl]-4-(1-piperazinylmethyl)benzamide at 1 mg/kg, iv administered as bolus dose; assay type: ADME, organism-based, Plasma; design: time < 48 hr, dose 1 mg/kg, route intravenous; details: in vivo
How it was run: (§1)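 Single IV bolus into femoral vein, 1 mg/kg in 0.5 mL/kg vehicle (30% NMP, 70% PEG200). Serial blood samples taken from femoral artery for up to 48 h, stored at −20 °C. Proteins precipitated with CH3CN containing internal standard, then LC/MS/MS with ESI; LLOQ 0.4 ng mL. Parameters from non-compartmental analysis.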

[7] = AUC (0 to 48 hrs) in Sprague-Dawley rat at 1 mg/kg, iv administered as bolus dose; assay type: ADME, organism-based; design: time < 48 hr, dose 1 mg/kg, route intravenous; details: plasma; how it was run: as §1
Liver microsomes [8] = assay: Metabolic stability in human liver microsomes assessed as compound remaining by capillary-HPLC/MS analysis; assay type: ADME, Microsome
How it was run: (§2)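 Parent compound added from 2 mM DMSO stock to liver microsomes (20 mg protein/mL) in 100 mM phosphate buffer pH 7.4 with alamethicin and UDPGA. Pre-incubated 3 min at 37 °C, started with NADPH-regenerating system, run up to 60 min at 37 °C. Stopped with ice-cold CH3CN, centrifuged, diluted, analysed by capillary-HPLC/MS; peak areas not corrected for response factors.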

Liver microsomes [9] = assay: Metabolic stability in rat liver microsomes assessed as compound remaining by capillary-HPLC/MS analysis; assay type: ADME, Microsome; how it was run: as §2
in vivo = details: Sprague-Dawley, rat, plasma, iv, 1 mg/kg

Mast/stem cell growth factor receptor Kit (Homo sapiens), P10721 [K642E], sequence (P10721 whole entry K642E, the tested form may be a part): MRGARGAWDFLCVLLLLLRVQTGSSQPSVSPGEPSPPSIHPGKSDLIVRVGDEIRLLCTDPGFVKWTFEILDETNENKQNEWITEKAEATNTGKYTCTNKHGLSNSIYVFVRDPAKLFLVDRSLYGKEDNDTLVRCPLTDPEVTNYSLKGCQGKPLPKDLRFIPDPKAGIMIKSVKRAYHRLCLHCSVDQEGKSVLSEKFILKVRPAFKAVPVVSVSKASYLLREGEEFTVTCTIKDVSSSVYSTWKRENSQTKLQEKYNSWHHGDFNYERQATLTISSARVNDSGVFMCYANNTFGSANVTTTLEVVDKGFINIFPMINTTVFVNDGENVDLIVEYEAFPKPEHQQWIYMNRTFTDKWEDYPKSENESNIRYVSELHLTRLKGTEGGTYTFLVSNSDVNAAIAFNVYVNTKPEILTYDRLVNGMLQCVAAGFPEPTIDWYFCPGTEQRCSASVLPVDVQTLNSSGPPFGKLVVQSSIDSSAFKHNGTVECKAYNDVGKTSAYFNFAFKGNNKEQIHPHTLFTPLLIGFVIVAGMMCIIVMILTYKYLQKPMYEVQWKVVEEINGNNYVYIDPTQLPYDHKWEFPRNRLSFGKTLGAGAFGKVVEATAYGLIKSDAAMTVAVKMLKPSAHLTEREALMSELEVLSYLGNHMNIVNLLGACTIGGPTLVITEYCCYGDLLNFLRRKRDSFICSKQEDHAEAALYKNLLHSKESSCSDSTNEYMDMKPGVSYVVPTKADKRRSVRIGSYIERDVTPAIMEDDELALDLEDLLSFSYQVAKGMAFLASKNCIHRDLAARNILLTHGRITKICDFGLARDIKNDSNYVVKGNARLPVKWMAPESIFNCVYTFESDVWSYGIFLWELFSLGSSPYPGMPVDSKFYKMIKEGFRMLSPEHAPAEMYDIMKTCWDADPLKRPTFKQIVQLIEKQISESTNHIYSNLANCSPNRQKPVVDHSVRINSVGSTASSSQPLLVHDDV
Bcr/Abl fusion protein (Homo sapiens), sequence (P00519 whole entry, looked up, the tested form may be a part): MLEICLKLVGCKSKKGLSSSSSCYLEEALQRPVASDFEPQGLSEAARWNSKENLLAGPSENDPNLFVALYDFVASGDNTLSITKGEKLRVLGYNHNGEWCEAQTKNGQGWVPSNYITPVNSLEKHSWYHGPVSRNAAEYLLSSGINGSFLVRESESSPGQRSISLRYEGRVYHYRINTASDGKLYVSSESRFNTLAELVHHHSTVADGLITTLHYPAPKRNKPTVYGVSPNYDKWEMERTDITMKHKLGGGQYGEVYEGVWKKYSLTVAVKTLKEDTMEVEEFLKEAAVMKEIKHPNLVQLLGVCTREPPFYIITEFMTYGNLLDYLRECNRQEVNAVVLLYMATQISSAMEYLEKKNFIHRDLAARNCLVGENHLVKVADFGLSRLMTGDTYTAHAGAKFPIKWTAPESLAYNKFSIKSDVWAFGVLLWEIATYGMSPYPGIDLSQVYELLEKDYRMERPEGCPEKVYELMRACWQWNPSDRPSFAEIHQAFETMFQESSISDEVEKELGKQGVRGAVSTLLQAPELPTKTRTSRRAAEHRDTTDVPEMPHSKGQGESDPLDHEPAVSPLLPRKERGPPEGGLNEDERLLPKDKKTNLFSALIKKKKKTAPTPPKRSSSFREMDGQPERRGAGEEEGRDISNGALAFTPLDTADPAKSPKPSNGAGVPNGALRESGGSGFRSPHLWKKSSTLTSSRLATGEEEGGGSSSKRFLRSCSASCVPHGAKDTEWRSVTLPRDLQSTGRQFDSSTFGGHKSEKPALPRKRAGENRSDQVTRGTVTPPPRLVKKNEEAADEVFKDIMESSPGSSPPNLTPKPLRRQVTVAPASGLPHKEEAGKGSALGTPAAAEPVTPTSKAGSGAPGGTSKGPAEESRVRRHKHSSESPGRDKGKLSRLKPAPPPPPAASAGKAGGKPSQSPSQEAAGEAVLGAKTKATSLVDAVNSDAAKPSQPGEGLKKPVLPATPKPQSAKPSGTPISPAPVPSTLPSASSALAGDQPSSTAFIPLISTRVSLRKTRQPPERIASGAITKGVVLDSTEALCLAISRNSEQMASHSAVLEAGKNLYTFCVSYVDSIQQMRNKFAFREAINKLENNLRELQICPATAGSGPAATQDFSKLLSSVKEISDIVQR
Bcr/Abl fusion protein (Homo sapiens), sequence (P11274 whole entry, looked up, the tested form may be a part): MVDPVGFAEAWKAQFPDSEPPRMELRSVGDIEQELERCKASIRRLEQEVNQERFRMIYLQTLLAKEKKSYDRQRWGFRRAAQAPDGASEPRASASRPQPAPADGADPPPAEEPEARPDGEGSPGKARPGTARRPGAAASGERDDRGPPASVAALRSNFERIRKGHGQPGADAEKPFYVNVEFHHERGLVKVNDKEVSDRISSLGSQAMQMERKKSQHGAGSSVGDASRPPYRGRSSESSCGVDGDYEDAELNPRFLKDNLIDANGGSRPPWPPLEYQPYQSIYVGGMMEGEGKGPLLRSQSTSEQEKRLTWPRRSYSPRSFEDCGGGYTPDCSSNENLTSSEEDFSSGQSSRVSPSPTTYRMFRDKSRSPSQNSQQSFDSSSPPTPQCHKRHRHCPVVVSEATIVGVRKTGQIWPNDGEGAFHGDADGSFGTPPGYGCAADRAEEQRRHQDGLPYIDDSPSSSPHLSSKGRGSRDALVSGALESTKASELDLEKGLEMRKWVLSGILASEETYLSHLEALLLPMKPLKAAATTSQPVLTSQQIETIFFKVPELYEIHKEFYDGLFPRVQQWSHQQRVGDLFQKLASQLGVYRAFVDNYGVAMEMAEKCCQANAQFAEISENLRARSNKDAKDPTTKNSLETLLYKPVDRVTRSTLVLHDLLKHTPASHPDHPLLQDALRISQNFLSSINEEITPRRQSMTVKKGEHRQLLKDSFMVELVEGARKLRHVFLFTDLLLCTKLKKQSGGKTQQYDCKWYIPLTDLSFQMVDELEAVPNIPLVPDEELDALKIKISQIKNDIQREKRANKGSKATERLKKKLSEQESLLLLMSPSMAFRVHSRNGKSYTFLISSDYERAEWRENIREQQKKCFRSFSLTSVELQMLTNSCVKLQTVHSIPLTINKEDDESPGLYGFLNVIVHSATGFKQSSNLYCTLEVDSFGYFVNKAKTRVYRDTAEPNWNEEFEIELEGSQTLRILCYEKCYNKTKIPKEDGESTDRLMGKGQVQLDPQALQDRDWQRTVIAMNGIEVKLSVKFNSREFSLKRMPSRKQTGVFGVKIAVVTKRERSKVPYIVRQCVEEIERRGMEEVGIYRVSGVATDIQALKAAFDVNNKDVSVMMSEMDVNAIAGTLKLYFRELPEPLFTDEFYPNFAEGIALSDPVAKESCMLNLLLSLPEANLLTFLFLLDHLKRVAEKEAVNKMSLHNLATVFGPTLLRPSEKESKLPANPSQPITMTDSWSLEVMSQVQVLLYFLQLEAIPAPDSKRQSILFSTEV
T1 sequence (P00519 whole entry, the tested form may be a part): as the sequence (P00519 whole entry, looked up, the tested form may be a part) above
T1 sequence (P11274 whole entry, further chain, the tested form may be a part): as the sequence (P11274 whole entry, looked up, the tested form may be a part) above
Mast/stem cell growth factor receptor Kit, sequence (P10721 26-976 K642E limits assumed): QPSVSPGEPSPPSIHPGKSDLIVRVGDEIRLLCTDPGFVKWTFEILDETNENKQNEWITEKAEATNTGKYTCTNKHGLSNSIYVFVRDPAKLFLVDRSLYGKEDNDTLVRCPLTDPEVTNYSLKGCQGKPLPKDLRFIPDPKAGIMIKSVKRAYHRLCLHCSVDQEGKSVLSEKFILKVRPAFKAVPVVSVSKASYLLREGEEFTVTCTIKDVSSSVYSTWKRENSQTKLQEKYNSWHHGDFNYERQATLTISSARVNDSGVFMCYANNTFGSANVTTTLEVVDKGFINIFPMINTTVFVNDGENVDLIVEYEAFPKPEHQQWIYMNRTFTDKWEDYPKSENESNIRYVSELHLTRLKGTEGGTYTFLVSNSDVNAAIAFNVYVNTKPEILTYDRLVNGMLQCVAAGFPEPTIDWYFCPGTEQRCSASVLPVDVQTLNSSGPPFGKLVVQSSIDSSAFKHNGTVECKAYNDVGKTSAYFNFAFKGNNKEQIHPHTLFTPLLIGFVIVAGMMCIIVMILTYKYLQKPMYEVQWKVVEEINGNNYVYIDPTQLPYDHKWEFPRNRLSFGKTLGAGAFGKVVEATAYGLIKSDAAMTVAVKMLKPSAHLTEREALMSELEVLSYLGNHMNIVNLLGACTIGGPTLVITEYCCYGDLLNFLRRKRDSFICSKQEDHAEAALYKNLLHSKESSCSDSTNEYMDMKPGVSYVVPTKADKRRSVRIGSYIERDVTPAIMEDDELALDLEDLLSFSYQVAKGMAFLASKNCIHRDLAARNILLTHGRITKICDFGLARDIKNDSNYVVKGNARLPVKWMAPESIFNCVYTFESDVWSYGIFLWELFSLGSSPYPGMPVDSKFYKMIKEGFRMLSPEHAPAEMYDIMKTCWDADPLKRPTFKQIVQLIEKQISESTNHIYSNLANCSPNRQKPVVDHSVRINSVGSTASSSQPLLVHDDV

With `Cc1ccc(NC(=O)c2ccc(CN3CCN(C)C(=O)C3)cc2)cc1Nc1nccc(-c2cccnc2)n1` the inhibition [1] was “inactive” and the inhibition [2] was “inactive”.

With `CC(=O)N1CCN(Cc2ccc(C(=O)Nc3ccc(C)c(Nc4nccc(-c5cccnc5)n4)c3)cc2)CC1` the inhibition [1] was “inactive” and the inhibition [2] was “inactive”.

For `Cc1ccc(NC(=O)c2ccc(CN3CCN(C=O)CC3)cc2)cc1Nc1nccc(-c2cccnc2)n1`, the inhibition [1] was “inactive” and the inhibition [2] was “inactive”.

`Cc1ccc(NC(=O)c2ccc(CN3CCNCC3)cc2)cc1Nc1nccc(-c2cccnc2)n1` showed an IC50 (Bcr/Abl fusion protein [3]) of 512 nM, an IC50 (Bcr/Abl fusion protein [4]) of 2230 nM and an IC50 (Bcr/Abl fusion protein [5]) of 1560 nM. It also gave an IC50 [6] of 342 nM.

Work on `[2H]C([2H])([2H])N1CCN(Cc2ccc(C(=O)Nc3ccc(C)c(Nc4nccc(-c5cccnc5)n4)c3)cc2)CC1` yielded an AUC (Rattus norvegicus) of 0.011 µM·h, an AUC(0-t) at 48 h [7] of 1.15 µM·h and a Stability (Liver microsomes [8]) of 81.9%. The Stability (Liver microsomes [9]) was 80.9% and the AUC (in vivo) was 1.85 µM·h.

Molecule `Cc1ccc(NC(=O)c2ccc(CN3CCN(C)CC3)cc2)cc1Nc1nccc(-c2cccnc2)n1` [IMATINIB] has an AUC (Rattus norvegicus) of 0.0339 µM·h, an AUC(0-t) at 48 h [7] of 1.42 µM·h and a Stability (Liver microsomes [8]) of 67.3%. It also gave a Stability (Liver microsomes [9]) of 77.2% and an AUC (in vivo) of 1.97 µM·h.
